Assay results collected from several papers.
Each line is one published result; the experiments were not run side by side.
Target: Proto-oncogene tyrosine-protein kinase ROS (ROS1, Homo sapiens, UniProt P08922)

Structure (SMILES) | test | setting | endpoint | value
COc1cc2c(Nc3ccc(Br)cc3F)ncnc2cc1OCC1CCN(C)CC1 | cell-free assay | 0.5 µM | remaining signal | 76.5%
COc1cc2ncnc(Nc3ccc(Oc4ccccc4)c(C)c3C)c2cc1OC | enzyme activity, inhibitor | 1 µM | inhibition | -2%
CCN(CC)c1ccc(C2=NNC(=O)CC2C)cc1[N+](=O)[O-] (stereo not drawn) | enzyme activity, inhibitor | 10 µM | remaining activity | 106%
CCC(=O)N[C@H]1CC[C@@H](C(=O)N(C)c2ccc(-c3nc4ccccc4o3)cc2)C1 | cell-free assay, competition with immobilised ligand | 1 µM | remaining binding | 93%
COc1cc2nccc(Oc3ccc(NC(=O)c4c5n(n(-c6ccc(F)cc6)c4=O)CCCC5)cc3)c2cc1OC | enzyme activity, inhibitor | 0.1 µM | inhibition | 26%
COCCOc1nc(-c2ccc(Cl)nc2)nc2c1CN(C(=O)c1ncn3ccccc13)CC2 | cell-free assay, competition with immobilised ligand | 0.1 µM | remaining binding | 100%
CNC(=O)c1cc(Oc2ccc(NC(=O)Nc3ccc(Cl)c(C(F)(F)F)c3)cc2)ccn1 | cell-free assay | 0.5 µM | remaining signal | 95.7%
CCN(CC)CCNC(=O)c1c(C)[nH]c(/C=C2\C(=O)Nc3ccc(F)cc32)c1C | enzyme activity, inhibitor | 10 µM | inhibition | 35%
Cc1sc(C(=O)NC2COC2)cc1-n1cc(NC(=O)Nc2c(F)cccc2Cl)cn1 | enzyme activity, inhibitor | 10 µM | remaining activity | 102%
CCOCCn1cc(C(=O)Nc2ccc(-n3nc(-c4cccnc4)cc3C(F)(F)F)cn2)ccc1=O | cell-free assay, competition with immobilised ligand | 1 µM | remaining binding | 100%
N#CCCc1ccc2c(c1)-c1[nH]c3ccc([N+](=O)[O-])cc3c1CC(=O)N2 | cell-free assay | 0.5 µM | remaining signal | 71%
CNC(=O)c1cc2c(Oc3ccc(NC(=O)C4(C(=O)Nc5ccc(F)cc5)CC4)cc3)ccnc2cc1OC | enzyme activity, inhibitor, radiometric | 1 µM | inhibition | 89%
Nc1ncnc2occ(-c3ccc(NC(=O)Nc4cc(C(F)(F)F)ccc4F)cc3)c12 | cell-free assay | 20 µM | remaining signal | 4.9%
F[C@@H]1CCN(c2nccc(-c3cnn4ncccc34)n2)C1 | binding | 1 µM | remaining binding | 88%
CC(=O)N1CCC(c2ccc(C(=O)NC(=N)N)cc2C(F)(F)F)CC1 | cell-free assay, competition with immobilised ligand | 1 µM | remaining binding | 100%
CCCS(=O)(=O)Nc1ccc(F)c(C(=O)c2c[nH]c3ncc(-c4ccc(Cl)cc4)cc23)c1F | enzyme activity, inhibitor | 1 µM | inhibition | < 10%
Cc1c(NC(=O)c2cc(C(N)=O)nc3cc(F)ccc23)c(C(F)(F)F)nn1Cc1ccc(C#N)cc1 | cell-free assay, competition with immobilised ligand | 1 µM | remaining binding | 99%
Cc1ccc(Nc2nccc(N(C)c3ccc4c(C)n(C)nc4c3)n2)cc1S(N)(=O)=O | enzyme activity, inhibitor | 10 µM | inhibition | 13%
CC(C)(C)c1nc2c(s1)c1nc(N)ncc1c1ccc(NS(=O)(=O)c3c(F)cccc3F)c(F)c12 | enzyme activity, inhibitor, radiometric | 1 µM | remaining activity | 109%
COc1cc(Cl)c(C(=O)N[C@@H](CN[C@H]2CC[C@@H](N)CC2)Cc2ccc(C#N)cc2)cc1-c1ccc(CN[C@H](C)c2ccc(C)cc2)o1 | enzyme activity, inhibitor | 1 µM | remaining activity | 137%
CC(=O)c1c(NS(C)(=O)=O)c2cc(-c3ccc(Cl)cc3)c(-c3ccc(Cl)cc3Cl)nc2n(C)c1=O | cell-free assay, competition with immobilised ligand | 1 µM | remaining binding | 100%
C[S+]([O-])c1ccc(-c2nc(-c3ccncc3)c(-c3ccc(F)cc3)[nH]2)cc1 (stereo not drawn) | cell-free assay | 0.5 µM | remaining signal | 94.4%
Cc1cc(NC(=O)c2cccc3cc(-c4cccc5[nH]nc(N)c45)ccc23)ccc1F | enzyme activity, inhibitor | 0.1 µM | activity vs control | 111%
CCCOc1ccc([C@@H]2[C@@H](C(=O)O)[C@H](c3ccc4c(c3)OCO4)CN2CC(=O)Nc2c(CC)cccc2CC)cc1 | cell-free assay, competition with immobilised ligand | 1 µM | remaining binding | 90%
CCCOc1ccc(OC)c(F)c1C(=O)c1ccc(C(=O)N[C@@H]2CNC[C@H]2NC(=O)c2ccc3[nH]ncc3c2)cc1 | enzyme activity, inhibitor | 10 µM | remaining activity | 105%
CC1=C(C#N)C(c2ccc3c(c2)c(NC(=O)c2ccccc2C)nn3C)C(C#N)=C(C)N1 | cell-free assay, competition with immobilised ligand | 1 µM | remaining binding | 100%
CNCc1ccc(-c2cc(-c3nc(-c4ccc(S(=O)(=O)C(C)C)cc4)cnc3N)on2)cc1 | enzyme activity, inhibitor | 2 µM | inhibition | 4%
